According to ChEMBL document CHEMBL5705886, “GSK1070916, a potent Aurora B/C kinase inhibitor with broad antitumor activity in tissue culture cells and human tumor xenograft models” (Mol Cancer Ther, 2009):
The source made the active and inactive calls. The calls are words filed in the database; no cut-off is given here.

Tests used:
[1] = tested on: RKO; test: Antiproliferative activity against human RKO cells assessed as inhibition of cell viability measured for 6 to 7 days by cell titer glo assay; format: functional, cell-based
Outline: (§1)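 Cells seeded in recommended growth medium, held overnight at 37°C in 5% CO2, then exposed to serial dilutions of inhibitor for 6–7 d. A time-zero plate was read with CellTiter-Glo at dosing. Luminescent viability read at the end. No-cell wells subtracted as background, data expressed as percent of DMSO control.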

[2] = tested on: MX1; test: Antiproliferative activity against human MX1 cells assessed as inhibition of cell viability measured for 6 to 7 days by cell titer glo assay; format: functional, cell-based
Outline: (§2)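 Cells seeded in recommended growth medium, incubated overnight at 37°C in 5% CO2, then exposed to serial dilutions of inhibitor for 6–7 d. A parallel plate was read with CellTiter-Glo at compound addition as a T=0 value. The luminescent viability readout had no-cell background subtracted and was expressed as % of DMSO control.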

[3] = tested on: MDA-MB-231; test: Antiproliferative activity against human MDA-MB-231 cells assessed as inhibition of cell viability measured for 6 to 7 days by cell titer glo assay; format: functional, cell-based; outline: as §2
[4] = tested on: HeLa; test: Antiproliferative activity against human HeLa cells assessed as inhibition of cell viability measured for 6 to 7 days by cell titer glo assay; format: functional, cell-based; outline: as §2
[5] = tested on: OVCAR-4; test: Antiproliferative activity against human OVCAR-4 cells assessed as inhibition of cell viability measured for 6 to 7 days by cell titer glo assay; format: functional, cell-based; outline: as §1
[6] = tested on: PANC-1; test: Antiproliferative activity against human PANC-1 cells assessed as inhibition of cell viability measured for 6 to 7 days by cell titer glo assay; format: functional, cell-based; outline: as §1
[7] = tested on: NCI-H460; test: Antiproliferative activity against human NCI-H460 cells assessed as inhibition of cell viability measured for 6 to 7 days by cell titer glo assay; format: functional, cell-based; outline: as §1
[8] = tested on: NCI-H1299; test: Antiproliferative activity against human NCI-H1299 cells assessed as inhibition of cell viability measured for 6 to 7 days by cell titer glo assay; format: functional, cell-based; outline: as §2
[9] = tested on: NCI-H1155; test: Antiproliferative activity against human NCI-H1155 cells assessed as inhibition of cell viability measured for 6 to 7 days by cell titer glo assay; format: functional, cell-based; outline: as §2
[10] = tested on: SR; test: Antiproliferative activity against human SR cells assessed as inhibition of cell viability measured for 6 to 7 days by cell titer glo assay; format: functional, cell-based; outline: as §1
[11] = tested on: HT; test: Antiproliferative activity against human HT cells assessed as inhibition of cell viability measured for 6 to 7 days by cell titer glo assay; format: functional, cell-based; outline: as §2
[12] = tested on: DB; test: Antiproliferative activity against human DB cells assessed as inhibition of cell viability measured for 6 to 7 days by cell titer glo assay; format: functional, cell-based
Outline: (§3)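 Tumor lines plated in recommended growth media, overnight at 37°C, 5% CO2, then given serial dilutions; a T=0 plate read with CellTiter-Glo at dosing. After 6–7 d of exposure, viability read by CellTiter-Glo luminescence. No-cell wells subtracted, data expressed as % of DMSO control.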

[13] = tested on: ARH-77; test: Antiproliferative activity against human ARH-77 cells assessed as inhibition of cell viability measured for 6 to 7 days by cell titer glo assay; format: functional, cell-based; outline: as §3
[14] = tested on: RCK8; test: Antiproliferative activity against human RCK8 cells assessed as inhibition of cell viability measured for 6 to 7 days by cell titer glo assay; format: functional, cell-based; outline: as §1
[15] = Antiproliferative activity against human BC-2 cells assessed as inhibition of cell viability measured for 6 to 7 days by cell titer glo assay; format: functional, cell-based; outline: as §3
[16] = tested on: ST486; test: Antiproliferative activity against human ST486 cells assessed as inhibition of cell viability measured for 6 to 7 days by cell titer glo assay; format: functional, cell-based; outline: as §1
[17] = tested on: EB2; test: Antiproliferative activity against human EB2 cells assessed as inhibition of cell viability measured for 6 to 7 days by cell titer glo assay; format: functional, cell-based; outline: as §3
[18] = tested on: Daudi; test: Antiproliferative activity against human Daudi cells assessed as inhibition of cell viability measured for 6 to 7 days by cell titer glo assay; format: functional, cell-based; outline: as §3
[19] = tested on: JIYOYE; test: Antiproliferative activity against human JIYOYE cells assessed as inhibition of cell viability measured for 6 to 7 days by cell titer glo assay; format: functional, cell-based; outline: as §2
[20] = tested on: CA46; test: Antiproliferative activity against human CA46 cells assessed as inhibition of cell viability measured for 6 to 7 days by cell titer glo assay; format: functional, cell-based; outline: as §3
[21] = Antiproliferative activity against human 1A2 cells assessed as inhibition of cell viability measured for 6 to 7 days by cell titer glo assay; format: functional, cell-based; outline: as §3
[22] = tested on: SUP-B15; test: Antiproliferative activity against human SUP-B15 cells assessed as inhibition of cell viability measured for 6 to 7 days by cell titer glo assay; format: functional, cell-based; outline: as §1
[23] = Antiproliferative activity against human RCH-ACV cells assessed as inhibition of cell viability measured for 6 to 7 days by cell titer glo assay; format: functional, cell-based; outline: as §1
[24] = tested on: OCI-AML-3; test: Antiproliferative activity against human OCI-AML-3 cells assessed as inhibition of cell viability measured for 6 to 7 days by cell titer glo assay; format: functional, cell-based; outline: as §1
[25] = tested on: NB-4; test: Antiproliferative activity against human NB4 cells assessed as inhibition of cell viability measured for 6 to 7 days by cell titer glo assay; format: functional, cell-based; outline: as §2
[26] = Antiproliferative activity against human OCI-M1 cells assessed as inhibition of cell viability measured for 6 to 7 days by cell titer glo assay; format: functional, cell-based; outline: as §1
[27] = tested on: MEG-01; test: Antiproliferative activity against human MEG-01 cells assessed as inhibition of cell viability measured for 6 to 7 days by cell titer glo assay; format: functional, cell-based; outline: as §2
[28] = Antiproliferative activity against human CML-T1 cells assessed as inhibition of cell viability measured for 6 to 7 days by cell titer glo assay; format: functional, cell-based; outline: as §3
[29] = tested on: HuT78; test: Antiproliferative activity against human HuT78 cells assessed as inhibition of cell viability measured for 6 to 7 days by cell titer glo assay; format: functional, cell-based; outline: as §2
[30] = tested on: A549; test: Effect on cell cycle distribution in human A549 cells assessed as increase in >4N DNA content at 2 to 5000 nM incubated for 24 to 72 hrs by flow cytometry based analysis; format: functional; settings: dose 2-5000 nM, time 24-72 hrs
[31] = tested on: A549; test: Effect on cell cycle distribution in human A549 cells assessed as increase in sub-2N DNA content at 2 to 5000 nM incubated for 24 to 72 hrs by flow cytometry based analysis; format: functional; settings: dose 2-5000 nM, time 24-72 hrs
[32] = tested on: A549; test: Induction of mitotic alteration in human A549 cells formation of malformed bipolar at 12 to 330 nmol/L incubated for 24 hrs by immunofluorescent microscopy based analysis; format: functional, cell-based; settings: dose lower […], dose upper 330.0 nmol/L
[33] = tested on: HCT-116; test: In vivo inhibition of Aurora B in human HCT-116 cells xenografted in athymic nude mouse assessed as inhibition of HH3-S10 phosphorylation administered as single ip dose incubated for 0.5 to 72 hrs; format: functional, organism-based; settings: dose 25-100 mg/kg, time 0.5-72 hrs
[34] = Toxicity in SCID nude mouse xenografted with human HCT-116 cells assessed as drug tolerance at 25 to 100 mg/kg, ip administered once daily for 5 consecutive days with 2 days off scheduled for 3 cycles measured upto 60 days; format: organism-based; settings: in vivo, 1440 h, dose 25-100 mg/kg, time < 60 day
[35] = tested on: HCT-116; test: Antitumor activity in human HCT-116 cells xenografted in nude mouse assessed as reduction in tumor growth at 25 to 100 mg/kg, ip administered once daily for 5 consecutive days with 2 days off scheduled for 3 cycles measured upto 60 days; settings: dose 25-100 mg/kg, time <= 60.0 day

SMILES: CCn1cc(-c2ccnc3[nH]c(-c4cccc(CN(C)C)c4)cc23)c(-c2ccc(NC(=O)N(C)C)cc2)n1 [GSK-1070916]
- EC50 [1]: 7 nM
- EC50 [2]: 8 nM
- EC50 [3]: 11 nM
- EC50 [4]: 13 nM
- EC50 [5]: 11 nM
- EC50 [6]: 13 nM
- EC50 [7]: 14 nM
- EC50 [8]: 23 nM
- EC50 [9]: 40 nM
- EC50 [10]: 3 nM
- EC50 [11]: 7 nM
- EC50 [12]: 11 nM
- EC50 [13]: 15 nM
- EC50 [14]: 38 nM
- EC50 [15]: 75 nM
- EC50 [16]: 2 nM
- EC50 [17]: 2 nM
- EC50 [18]: 5 nM
- EC50 [19]: 5 nM
- EC50 [20]: 5 nM
- EC50 [21]: 9 nM
- EC50 [22]: 2 nM
- EC50 [23]: 4 nM
- EC50 [24]: 4 nM
- EC50 [25]: 11 nM
- EC50 [26]: 20 nM
- EC50 [27]: 44 nM
- EC50 [28]: 3 nM
- EC50 [29]: 14 nM
- Activity [30]: Active
- Activity [31]: Active
- Activity [32]: Active
- Activity [33]: Dose-Dependent Effect
- Activity [34]: Non-Toxic
- Activity [35]: Active
